One block for each molecule: values may come before it. Activity calls are given as the source filed them. No cut-off for these calls is given here.
Experiments:
HepG2 [1] = experiment: Antiproliferative activity against human HepG2 cells incubated for 72 hrs by MTT assay; type: functional, cell-based; conditions: HepG2, 72 h
Summary of the method: (§1)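 Cells in exponential growth were plated at 3×10^3 cells/well and grown 24 h at 37 °C in 5% CO2. They were then exposed to a range of drug concentrations for 72 h. MTT (5 mg/mL solution) was added for 4 h, the medium was discarded, and formazan was dissolved in DMSO before reading A490. Drug-free wells served as blanks. % inhibition was calculated as 1 − (sample−blank)/(control−blank), and IC50 was taken as the concentration giving 50% inhibition.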

A549 [2] = experiment: Antiproliferative activity against human A549 cells incubated for 72 hrs by MTT assay; type: functional, cell-based; conditions: A549, 72 h; summary of the method: as §1
HeLa = experiment: Antiproliferative activity against human HeLa cells incubated for 72 hrs by MTT assay; type: functional, cell-based; summary of the method: as §1
MCF7 = experiment: Antiproliferative activity against human MCF7 cells incubated for 72 hrs by MTT assay; type: functional, cell-based; conditions: MCF7, 72 h; summary of the method: as §1
MDCK = experiment: Cytotoxicity against MDCK cells incubated for 72 hrs by MTT assay; type: cell-based; conditions: Canis lupus familiaris; summary of the method: as §1
HepG2 [3] = experiment: Ratio of IC50 for GA to IC50 for test compound for human HepG2 cells; type: functional
A549 [4] = experiment: Induction of apoptosis in human A549 cells assessed as early apoptotic cells at 1 uM incubated for 72 hrs by annexin V-FITC and PI staining based flow cytometric analysis (reference value: 3.0%); type: functional
A549 [5] = experiment: Induction of apoptosis in human A549 cells assessed as late apoptotic cells at 3 uM incubated for 72 hrs by annexin V-FITC and PI staining based flow cytometric analysis (reference value: 6.5%); type: functional
A549 [6] = experiment: Induction of apoptosis in human A549 cells assessed as live cell at 3 uM incubated for 72 hrs by annexin V-FITC and PI staining based flow cytometric analysis (reference value: 90%); type: functional
A549 [7] = experiment: Induction of cell cycle arrest in human A549 cells assessed as accumulation at G1 phase at 3 uM incubated for 72 hrs by PI staining based flow cytometric analysis (reference value: 49.94%); type: functional
A549 [8] = experiment: Induction of apoptosis in human A549 cells assessed as necrotic cells at 3 uM incubated for 72 hrs by annexin V-FITC and PI staining based flow cytometric analysis (reference value: 0.5%); type: functional
A549 [9] = experiment: Induction of apoptosis in human A549 cells assessed as necrotic cells at 1 uM incubated for 72 hrs by annexin V-FITC and PI staining based flow cytometric analysis (reference value: 0.5%); type: functional
A549 [10] = experiment: Induction of apoptosis in human A549 cells assessed as live cell at 1 uM incubated for 72 hrs by annexin V-FITC and PI staining based flow cytometric analysis (reference value: 90%); type: functional
A549 [11] = experiment: Induction of morphological changes in human A549 cells assessed as condensation of chromatin at 1 to 5 uM incubated for 72 hrs by DAPI staining by inverted phase-contrast microscopic method; type: functional, cell-based
Summary of the method: (§2)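 Exponentially growing A549 cells were plated at 2.4×10^4 cells/well, grown 24 h at 37 °C in 5% CO2, then exposed to 1, 3 or 5 μM for 72 h beside untreated controls. Cells were washed twice in PBS, fixed in 4% paraformaldehyde for 10 min, and stained with DAPI (10 µg/mL) for 1 min in the dark. Nuclei were examined by inverted microscope at 200×.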

A549 [12] = experiment: Induction of apoptosis in human A549 cells assessed as late apoptotic cells at 1 uM incubated for 72 hrs by annexin V-FITC and PI staining based flow cytometric analysis (reference value: 6.5%); type: functional
A549 [13] = experiment: Induction of morphological changes in human A549 cells assessed as appearance of apoptotic body formation at 1 to 5 uM incubated for 72 hrs by DAPI staining by inverted phase-contrast microscopic method; type: functional, cell-based; summary of the method: as §2
A549 [14] = experiment: Ratio of IC50 for GA to IC50 for test compound for human A549 cells; type: functional
A549 [15] = experiment: Induction of morphological changes in human A549 cells assessed as formation of nuclear fragmentation at 1 to 5 uM incubated for 72 hrs by DAPI staining by inverted phase-contrast microscopic method; type: functional, cell-based; summary of the method: as §2
A549 [16] = experiment: Induction of cell cycle arrest in human A549 cells assessed as accumulation at G2 phase at 3 uM incubated for 72 hrs by PI staining based flow cytometric analysis (reference value: 18.65%); type: functional
A549 [17] = experiment: Induction of apoptosis in human A549 cells assessed as live cell at 5 uM incubated for 72 hrs by annexin V-FITC and PI staining based flow cytometric analysis (reference value: 90%); type: functional
A549 [18] = experiment: Induction of cell cycle arrest in human A549 cells assessed as accumulation at G1 phase at 1 uM incubated for 72 hrs by PI staining based flow cytometric analysis (reference value: 49.94%); type: functional
A549 [19] = experiment: Induction of cell cycle arrest in human A549 cells assessed as accumulation at S phase at 5 uM incubated for 72 hrs by PI staining based flow cytometric analysis (reference value: 31.41%); type: functional
A549 [20] = experiment: Induction of cell cycle arrest in human A549 cells assessed as accumulation at S phase at 3 uM incubated for 72 hrs by PI staining based flow cytometric analysis (reference value: 31.41%); type: functional
A549 [21] = experiment: Induction of apoptosis in human A549 cells assessed as necrotic cells at 5 uM incubated for 72 hrs by annexin V-FITC and PI staining based flow cytometric analysis (reference value: 0.5%); type: functional
A549 [22] = experiment: Induction of cell cycle arrest in human A549 cells assessed as accumulation at S phase at 1 uM incubated for 72 hrs by PI staining based flow cytometric analysis (reference value: 31.41%); type: functional
A549 [23] = experiment: Induction of apoptosis in human A549 cells assessed as late apoptotic cells at 5 uM incubated for 72 hrs by annexin V-FITC and PI staining based flow cytometric analysis (reference value: 6.5%); type: functional
A549 [24] = experiment: Induction of cell cycle arrest in human A549 cells assessed as accumulation at G2 phase at 1 uM incubated for 72 hrs by PI staining based flow cytometric analysis (reference value: 18.65%); type: functional
A549 [25] = experiment: Induction of apoptosis in human A549 cells assessed as early apoptotic cells at 5 uM incubated for 72 hrs by annexin V-FITC and PI staining based flow cytometric analysis (reference value: 3.0%); type: functional
A549 [26] = experiment: Induction of cell cycle arrest in human A549 cells assessed as accumulation at G1 phase at 5 uM incubated for 72 hrs by PI staining based flow cytometric analysis (reference value: 49.94%); type: functional
A549 [27] = experiment: Induction of apoptosis in human A549 cells assessed as early apoptotic cells at 3 uM incubated for 72 hrs by annexin V-FITC and PI staining based flow cytometric analysis (reference value: 3.0%); type: functional
A549 [28] = experiment: Induction of cell cycle arrest in human A549 cells assessed as accumulation at G2 phase at 5 uM incubated for 72 hrs by PI staining based flow cytometric analysis (reference value: 18.65%); type: functional

Structure (SMILES): CC1(C)[C@@H](NC(=O)[C@@H]2CCCN2)CC[C@]2(C)[C@H]3C(=O)C=C4[C@@H]5C[C@@](C)(C(=O)OCc6ccccc6)CC[C@]5(C)CC[C@@]4(C)[C@]3(C)CC[C@@H]12
IC50 (HepG2 [1]): 2.14 µM | IC50 (A549 [2]): 3.26 µM | IC50 (HeLa): 2.21 µM | IC50 (MCF7): 7.62 µM | IC50 (MDCK): 2.53 µM | Ratio IC50 (HepG2 [3]): 16

Structure (SMILES): C[C@H](N)C(=O)N[C@H]1CC[C@]2(C)[C@H]3C(=O)C=C4[C@@H]5C[C@@](C)(C(=O)OCc6ccccc6)CC[C@]5(C)CC[C@@]4(C)[C@]3(C)CC[C@H]2C1(C)C
Activity (A549 [4]): 5.9% | Activity (A549 [5]): 7.5% | Activity (A549 [6]): 65.7% | Activity (A549 [7]): 56.45% | Activity (A549 [8]): 0.3% | Activity (A549 [9]): 0.4% | IC50 (HepG2 [1]): 2.44 µM | Activity (A549 [10]): 85% | Activity (A549 [11]): Active | Activity (A549 [12]): 8.6% | Activity (A549 [13]): Active | Ratio IC50 (A549 [14]): 18 | IC50 (A549 [2]): 2.11 µM | Activity (A549 [15]): Active | Activity (A549 [16]): 9.96% | Activity (A549 [17]): 54% | IC50 (HeLa): 2.39 µM | IC50 (MCF7): 2.14 µM | Activity (A549 [18]): 53.09% | Activity (A549 [19]): 53.21% | Activity (A549 [20]): 33.59% | IC50 (MDCK): 4.65 µM | Activity (A549 [21]): 0% | Activity (A549 [22]): 31.05% | Activity (A549 [23]): 1.1% | Activity (A549 [24]): 15.86% | Activity (A549 [25]): 44.8% | Activity (A549 [26]): 46.79% | Activity (A549 [27]): 26.5% | Activity (A549 [28]): 0%

Structure (SMILES): CNCC(=O)O[C@H]1CC[C@]2(C)[C@H]3C(=O)C=C4[C@@H]5C[C@@](C)(C(=O)OCc6ccccc6)CC[C@]5(C)CC[C@@]4(C)[C@]3(C)CC[C@H]2C1(C)C
IC50 (HepG2 [1]): 4.56 µM | IC50 (A549 [2]): 5 µM | IC50 (HeLa): 8 µM | IC50 (MCF7): 3.89 µM | IC50 (MDCK): 5.76 µM

Structure (SMILES): CSCC[C@H](N)C(=O)O[C@H]1CC[C@]2(C)[C@H]3C(=O)C=C4[C@@H]5C[C@@](C)(C(=O)OCc6ccccc6)CC[C@]5(C)CC[C@@]4(C)[C@]3(C)CC[C@H]2C1(C)C
IC50 (HepG2 [1]): 9.96 µM | IC50 (A549 [2]): 7.53 µM | IC50 (HeLa): 10.6 µM | IC50 (MCF7): 8.07 µM | IC50 (MDCK): 39.2 µM

Structure (SMILES): CC(C)(C)OC(=O)N[C@@H](Cc1ccccc1)C(=O)O[C@H]1CC[C@]2(C)[C@H]3C(=O)C=C4[C@@H]5C[C@@](C)(C(=O)OCc6ccccc6)CC[C@]5(C)CC[C@@]4(C)[C@]3(C)CC[C@H]2C1(C)C
IC50 (HepG2 [1]): > 40 µM | IC50 (A549 [2]): > 40 µM | IC50 (HeLa): > 40 µM | IC50 (MCF7): > 40 µM | IC50 (MDCK): > 40 µM

Structure (SMILES): CC1(C)[C@@H](OC(=O)CN)CC[C@]2(C)[C@H]3C(=O)C=C4[C@@H]5C[C@@](C)(C(=O)OCc6ccccc6)CC[C@]5(C)CC[C@@]4(C)[C@]3(C)CC[C@@H]12
IC50 (HepG2 [1]): 3.31 µM | IC50 (A549 [2]): 2.75 µM | IC50 (HeLa): 3.3 µM | IC50 (MCF7): 3.81 µM | IC50 (MDCK): 4.43 µM

Second part, led by results:

IC50 (HepG2 [1]): 3.07 µM | IC50 (A549 [2]): 3.17 µM | IC50 (HeLa): 5 µM | IC50 (MCF7): 4.39 µM
Structure (SMILES): C[C@H](N)C(=O)O[C@H]1CC[C@]2(C)[C@H]3C(=O)C=C4[C@@H]5C[C@@](C)(C(=O)OCc6ccccc6)CC[C@]5(C)CC[C@@]4(C)[C@]3(C)CC[C@H]2C1(C)C
IC50 (MDCK): 3.4 µM

IC50 (HepG2 [1]): > 40 µM | IC50 (A549 [2]): > 40 µM | IC50 (HeLa): > 40 µM | IC50 (MCF7): > 40 µM
Structure (SMILES): CC(C)(C)OC(=O)NCC(=O)N[C@H]1CC[C@]2(C)[C@H]3C(=O)C=C4[C@@H]5C[C@@](C)(C(=O)OCc6ccccc6)CC[C@]5(C)CC[C@@]4(C)[C@]3(C)CC[C@H]2C1(C)C
IC50 (MDCK): > 40 µM

IC50 (HepG2 [1]): > 40 µM | IC50 (A549 [2]): > 40 µM | IC50 (HeLa): > 40 µM | IC50 (MCF7): > 40 µM
Structure (SMILES): CN(CC(=O)N[C@H]1CC[C@]2(C)[C@H]3C(=O)C=C4[C@@H]5C[C@@](C)(C(=O)OCc6ccccc6)CC[C@]5(C)CC[C@@]4(C)[C@]3(C)CC[C@H]2C1(C)C)C(=O)OC(C)(C)C
IC50 (MDCK): > 40 µM

IC50 (HepG2 [1]): > 40 µM | IC50 (A549 [2]): > 40 µM | IC50 (HeLa): > 40 µM | IC50 (MCF7): > 40 µM
Structure (SMILES): CC(C)(C)OC(=O)N1CCC[C@H]1C(=O)O[C@H]1CC[C@]2(C)[C@H]3C(=O)C=C4[C@@H]5C[C@@](C)(C(=O)OCc6ccccc6)CC[C@]5(C)CC[C@@]4(C)[C@]3(C)CC[C@H]2C1(C)C
IC50 (MDCK): > 40 µM

IC50 (HepG2 [1]): > 40 µM | IC50 (A549 [2]): > 40 µM | IC50 (HeLa): > 40 µM | IC50 (MCF7): > 40 µM
Structure (SMILES): CSCC[C@H](NC(=O)OC(C)(C)C)C(=O)O[C@H]1CC[C@]2(C)[C@H]3C(=O)C=C4[C@@H]5C[C@@](C)(C(=O)OCc6ccccc6)CC[C@]5(C)CC[C@@]4(C)[C@]3(C)CC[C@H]2C1(C)C
IC50 (MDCK): > 40 µM

IC50 (HepG2 [1]): > 40 µM | IC50 (A549 [2]): > 40 µM | IC50 (HeLa): > 40 µM | IC50 (MCF7): > 40 µM
Structure (SMILES): CN(CC(=O)O[C@H]1CC[C@]2(C)[C@H]3C(=O)C=C4[C@@H]5C[C@@](C)(C(=O)OCc6ccccc6)CC[C@]5(C)CC[C@@]4(C)[C@]3(C)CC[C@H]2C1(C)C)C(=O)OC(C)(C)C
IC50 (MDCK): > 40 µM
